Paper PMC4019989 (Clinical cancer research : an official journal of the …, 2009)

Columns and labels:
[1] = system: chymotrypsin-like activity of the proteasome; conditions: monkeys; i.v. for 5 consecutive days; multiple tissues; well tolerated; cited from earlier work
[2] = system: relapsed or refractory hematologic malignancies; assay: Antitumor activity; format: in vivo, human
How it was run: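 Relapsed/refractory MM, NHL, Hodgkin's or Waldenström's patients got the test compound as an i.v. push over 1–2 min on days 1–5, then 9 d rest (14-d cycles). Doses were 1.2–20 mg/m2, escalated in cohorts of three, continued until unacceptable toxicity or progression. Response used EBMT criteria (MM) and International Working Group criteria (NHL, Hodgkin's). For Waldenström's: complete = total resolution, partial = >50% resolution with no new disease.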

[3] = preclinical studies; cited from earlier work
[4] = system: bortezomib-resistant MM cell lines; conditions: bortezomib-resistant MM cell lines and patient samples; cited from earlier work
[5] = system: 20S chymotrypsin-like proteasome activity; format: in vivo, human
How it was run: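 Chymotrypsin-like proteasome activity in patient whole blood and PBMCs, read with a fluorogenic substrate. Samples: cycle 1 day 1 predose, 1 and 24 h postdose; predose and 1 h postdose on cycle 1 day 5 and day 1 of cycles 2 and 3. Dosing was i.v. push days 1–5 with 9-d rest. Percent activity is each sample's specific activity relative to cycle 1 day 1 predose. Mean ± SEM.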

[6] = system: patients with relapsed or refractory hematologic malignancies; assay: Phase 1 dose escalation: adverse events, DLT, MTD; format: in vivo; conditions: All patients (N = 29)

SMILES: CC(C)C[C@H](NC(=O)[C@H](CCc1ccccc1)NC(=O)CN1CCOCC1)C(=O)N[C@@H](Cc1ccccc1)C(=O)N[C@@H](CC(C)C)C(=O)[C@@]1(C)CO1 [carfilzomib]
- Proteasome (chymotrypsin-like activity) inhibition [1]: > 80%
- Subjects achieving objective tumor responses ([2]; 28 of 29 patients evaluable, all responders treated at 11 mg/m^2 and higher): Four
- Subjects with stable disease ([2]; across all dose cohorts and diagnoses): nine
- Patients with progressive disease while on study ([2]; all cohorts): 15 patients
- Average duration on therapy of subjects with stable disease ([2]; eight cycles): 116 days
- IgA level by the end of the fifth cycle ([2]; person with IgA MM, 11 mg/m^2): 235 mg/dL
- IgA level within two cycles (10 doses) ([2]; person with IgA MM, 11 mg/m^2, from 709 mg/dL): 297 mg/dL
- reduction in serum M-protein ([2]; person with Waldenström's macroglobulinemia, after two cycles of 15 mg/m^2): 25%
- Objective responses in subjects with plasma cell dyscrasias ([2]; treated at or above 11 mg/m^2, two MM, one Waldenström's macroglobulinemia): Three of six
- Time for serum concentrations to approach the limit of assay detection [3]: ≤ 1 h
- Proliferation and apoptosis [4]: inhibited proliferation and induced apoptosis
- Recovery of proteasome activity in PBMCs ([5]; during the 9-day rest period): generally returned to baseline
- Recovery of proteasome activity in whole blood ([5]; during the 9-day rest period): only partially recovered
- Proteasome inhibition after a single dose ([5]; whole blood and PBMCs, dose levels of 15 mg/m^2 and higher, 1 hour after dosing on day 1): > 75%
- Proteasome inhibition after the fifth consecutive day of dosing ([5]; whole blood and PBMCs, highest dose groups, 1 h after the fifth dose): > 90%
- Grade 3 and 4 adverse events: ALT increased, Grades 3-4 ([6]; Table 4): 1 (3) n (%)
- Grade 3 and 4 adverse events: AST increased, Grade 3 ([6]; Table 4): 1 (3) n (%)
- Grade 3 and 4 adverse events: AST increased, Grade 4 ([6]; Table 4): 0 (0) n (%)
- Grade 3 and 4 adverse events: AST increased, Grades 3-4 ([6]; Table 4): 1 (3) n (%)
- Grade 3 and 4 adverse events: Abdominal pain, Grade 3 ([6]; Table 4): 1 (3) n (%)
- Grade 3 and 4 adverse events: Abdominal pain, Grade 4 ([6]; Table 4): 0 (0) n (%)
- Grade 3 and 4 adverse events: Abdominal pain, Grades 3-4 ([6]; Table 4): 1 (3) n (%)
- Grade 3 and 4 adverse events: Anemia, Grades 3-4 ([6]; Table 4): 1 (3) n (%)
- Grade 3 and 4 adverse events: Any, Grade 3 ([6]; Table 4): 11 (38) n (%)
- Grade 3 and 4 adverse events: Any, Grades 3-4 ([6]; Table 4): 14 (48) n (%)
- Grade 3 and 4 adverse events: Chills, Grade 3 ([6]; Table 4): 1 (3) n (%)
- Grade 3 and 4 adverse events: Chills, Grade 4 ([6]; Table 4): 0 (0) n (%)
- Grade 3 and 4 adverse events: Chills, Grades 3-4 ([6]; Table 4): 1 (3) n (%)
- Grade 3 and 4 adverse events: Disease progression, Grade 3 ([6]; Table 4): 1 (3) n (%)
- Grade 3 and 4 adverse events: Disease progression, Grade 4 ([6]; Table 4): 0 (0) n (%)
- Grade 3 and 4 adverse events: Disease progression, Grades 3-4 ([6]; Table 4): 1 (3) n (%)
- Grade 3 and 4 adverse events: Hyperglycemia, Grade 3 ([6]; Table 4): 1 (3) n (%)
- Grade 3 and 4 adverse events: Hyperglycemia, Grade 4 ([6]; Table 4): 0 (0) n (%)
- Grade 3 and 4 adverse events: Hyperglycemia, Grades 3-4 ([6]; Table 4): 1 (3) n (%)
- Grade 3 and 4 adverse events: Neutropenia, Grade 3 ([6]; Table 4): 1 (3) n (%)
- Grade 3 and 4 adverse events: Neutropenia, Grade 4 ([6]; Table 4): 0 (0) n (%)
- Grade 3 and 4 adverse events: Neutropenia, Grades 3-4 ([6]; Table 4): 1 (3) n (%)
- Grade 3 and 4 adverse events: Pain, Grade 3 ([6]; Table 4): 1 (3) n (%)
- Grade 3 and 4 adverse events: Pain, Grade 4 ([6]; Table 4): 0 (0) n (%)
- Grade 3 and 4 adverse events: Pain, Grades 3-4 ([6]; Table 4): 1 (3) n (%)
- Grade 3 and 4 adverse events: Skin infection, Grade 3 ([6]; Table 4): 1 (3) n (%)
- Grade 3 and 4 adverse events: Skin infection, Grade 4 ([6]; Table 4): 0 (0) n (%)
- Grade 3 and 4 adverse events: Skin infection, Grades 3-4 ([6]; Table 4): 1 (3) n (%)
- Grade 3 and 4 adverse events: Syncope, Grade 3 ([6]; Table 4): 1 (3) n (%)
- Grade 3 and 4 adverse events: Syncope, Grade 4 ([6]; Table 4): 0 (0) n (%)
- Grade 3 and 4 adverse events: Syncope, Grades 3-4 ([6]; Table 4): 1 (3) n (%)
- Grade 3 and 4 adverse events: Thrombocytopenia, Grade 3 ([6]; Table 4): 0 (0) n (%)
- Adverse event Any, All Grades ([6]; all dose cohorts): 29 (100) n (%)
- Adverse event Any, Grade 1 ([6]; all dose cohorts): 4 (14) n (%)
- Adverse event Any, Grade 2 ([6]; all dose cohorts): 11 (38) n (%)
- Adverse event Any, Grade 3 ([6]; all dose cohorts): 11 (38) n (%)
- Adverse event Any, Grade 4 ([6]; all dose cohorts): 3 (10) n (%)
- Adverse event Constipation, All Grades ([6]; all dose cohorts): 6 (21) n (%)
- Adverse event Constipation, Grade 1 ([6]; all dose cohorts): 5 (17) n (%)
- Adverse event Constipation, Grade 2 ([6]; all dose cohorts): 1 (3) n (%)
- Adverse event Constipation, Grade 3 ([6]; all dose cohorts): 0 (0) n (%)
- Adverse event Constipation, Grade 4 ([6]; all dose cohorts): 0 (0) n (%)
- Adverse event Cough, All Grades ([6]; all dose cohorts): 8 (28) n (%)
- Adverse event Cough, Grade 1 ([6]; all dose cohorts): 8 (28) n (%)
- Adverse event Cough, Grade 2 ([6]; all dose cohorts): 0 (0) n (%)
- Adverse event Cough, Grade 3 ([6]; all dose cohorts): 0 (0) n (%)
- Adverse event Cough, Grade 4 ([6]; all dose cohorts): 0 (0) n (%)
- Adverse event Diarrhea, All Grades ([6]; all dose cohorts): 10 (35) n (%)
- Adverse event Diarrhea, Grade 1 ([6]; all dose cohorts): 7 (24) n (%)
- Adverse event Diarrhea, Grade 2 ([6]; all dose cohorts): 3 (10) n (%)
- Adverse event Diarrhea, Grade 3 ([6]; all dose cohorts): 0 (0) n (%)
- Adverse event Diarrhea, Grade 4 ([6]; all dose cohorts): 0 (0) n (%)
- Adverse event Pyrexia, Grade 1 ([6]; all dose cohorts): 5 (17) n (%)
- Adverse event Pyrexia, Grade 2 ([6]; all dose cohorts): 3 (10) n (%)
- Adverse event Pyrexia, Grade 3 ([6]; all dose cohorts): 0 (0) n (%)
